How the values were obtained:
[1] = molecular target: T1, Serotonin 3 (5-HT3) receptor (Rattus norvegicus, UniProt P35563+Q9JJ16); experiment: In vitro binding affinity at serotonin 5-hydroxytryptamine 3 receptor in rat cortex by [3H]granisetron displacement.
T1 sequence (P35563 whole entry): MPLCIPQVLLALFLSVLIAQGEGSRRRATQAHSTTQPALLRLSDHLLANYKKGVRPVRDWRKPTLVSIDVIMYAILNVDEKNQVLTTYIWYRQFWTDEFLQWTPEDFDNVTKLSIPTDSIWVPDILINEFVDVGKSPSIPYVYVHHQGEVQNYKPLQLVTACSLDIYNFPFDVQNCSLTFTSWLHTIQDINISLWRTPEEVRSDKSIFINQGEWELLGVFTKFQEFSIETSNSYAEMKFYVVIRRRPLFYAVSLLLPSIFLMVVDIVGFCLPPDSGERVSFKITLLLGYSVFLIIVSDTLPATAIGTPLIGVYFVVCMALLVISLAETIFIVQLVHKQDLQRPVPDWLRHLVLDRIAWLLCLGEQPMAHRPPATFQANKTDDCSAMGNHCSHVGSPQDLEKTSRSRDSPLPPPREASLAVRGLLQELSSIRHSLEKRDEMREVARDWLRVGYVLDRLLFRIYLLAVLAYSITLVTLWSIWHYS
T1 sequence (Q9JJ16 whole entry): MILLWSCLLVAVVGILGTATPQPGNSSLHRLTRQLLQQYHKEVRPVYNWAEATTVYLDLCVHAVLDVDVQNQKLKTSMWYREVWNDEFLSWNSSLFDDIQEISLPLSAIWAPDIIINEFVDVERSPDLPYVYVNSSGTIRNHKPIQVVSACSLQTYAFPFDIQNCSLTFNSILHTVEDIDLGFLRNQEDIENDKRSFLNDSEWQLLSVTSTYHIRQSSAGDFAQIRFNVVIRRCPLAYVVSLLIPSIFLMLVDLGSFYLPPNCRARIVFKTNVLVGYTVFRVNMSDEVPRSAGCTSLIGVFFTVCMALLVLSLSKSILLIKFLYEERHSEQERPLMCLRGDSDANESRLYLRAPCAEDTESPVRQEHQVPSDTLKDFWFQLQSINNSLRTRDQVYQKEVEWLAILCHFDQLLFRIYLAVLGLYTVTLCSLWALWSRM
Outline: (§1)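 Competition binding was run with radioligand displacement: [3H]spiroperidol for D2-like, [3H]prazosin for α1 and [3H]granisetron for 5-HT3. D2 values are the mean of three independent experiments.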

[2] = molecular target: T2, Adrenergic receptor alpha-1 (Rattus norvegicus, UniProt P15823+P23944+P43140); experiment: In vitro binding affinity at alpha-1 adrenergic receptor in rat cortex by [3H]prazosin displacement.; outline: as §1
T2 sequence (P15823 whole entry): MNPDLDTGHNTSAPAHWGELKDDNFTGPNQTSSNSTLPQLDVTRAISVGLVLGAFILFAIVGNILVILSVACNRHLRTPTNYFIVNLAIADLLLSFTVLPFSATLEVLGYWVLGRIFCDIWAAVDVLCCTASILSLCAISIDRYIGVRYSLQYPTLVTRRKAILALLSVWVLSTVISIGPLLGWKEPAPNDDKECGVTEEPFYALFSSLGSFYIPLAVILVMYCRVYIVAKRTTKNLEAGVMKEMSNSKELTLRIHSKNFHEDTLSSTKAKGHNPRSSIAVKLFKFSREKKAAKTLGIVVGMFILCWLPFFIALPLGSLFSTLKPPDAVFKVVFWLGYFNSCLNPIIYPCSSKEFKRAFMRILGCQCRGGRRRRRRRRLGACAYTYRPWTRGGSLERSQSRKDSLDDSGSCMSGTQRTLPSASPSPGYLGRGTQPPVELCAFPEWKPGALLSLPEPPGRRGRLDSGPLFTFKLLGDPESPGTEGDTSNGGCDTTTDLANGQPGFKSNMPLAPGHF
T2 sequence (P23944 whole entry): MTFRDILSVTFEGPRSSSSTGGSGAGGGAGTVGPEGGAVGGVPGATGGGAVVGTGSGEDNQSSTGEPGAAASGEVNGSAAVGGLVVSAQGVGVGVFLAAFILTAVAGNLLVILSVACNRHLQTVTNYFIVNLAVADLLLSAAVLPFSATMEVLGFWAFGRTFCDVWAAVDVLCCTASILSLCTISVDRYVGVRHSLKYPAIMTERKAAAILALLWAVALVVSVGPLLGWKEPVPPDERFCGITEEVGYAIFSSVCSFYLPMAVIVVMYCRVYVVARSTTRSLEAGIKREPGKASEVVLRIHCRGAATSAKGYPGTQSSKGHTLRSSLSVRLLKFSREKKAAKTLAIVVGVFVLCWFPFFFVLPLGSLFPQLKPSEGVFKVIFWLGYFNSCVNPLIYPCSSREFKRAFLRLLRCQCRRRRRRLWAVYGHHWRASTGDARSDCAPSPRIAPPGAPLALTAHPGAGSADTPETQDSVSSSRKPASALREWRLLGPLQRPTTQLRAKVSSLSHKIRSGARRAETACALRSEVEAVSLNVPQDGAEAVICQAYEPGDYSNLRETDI
T2 sequence (P43140 whole entry): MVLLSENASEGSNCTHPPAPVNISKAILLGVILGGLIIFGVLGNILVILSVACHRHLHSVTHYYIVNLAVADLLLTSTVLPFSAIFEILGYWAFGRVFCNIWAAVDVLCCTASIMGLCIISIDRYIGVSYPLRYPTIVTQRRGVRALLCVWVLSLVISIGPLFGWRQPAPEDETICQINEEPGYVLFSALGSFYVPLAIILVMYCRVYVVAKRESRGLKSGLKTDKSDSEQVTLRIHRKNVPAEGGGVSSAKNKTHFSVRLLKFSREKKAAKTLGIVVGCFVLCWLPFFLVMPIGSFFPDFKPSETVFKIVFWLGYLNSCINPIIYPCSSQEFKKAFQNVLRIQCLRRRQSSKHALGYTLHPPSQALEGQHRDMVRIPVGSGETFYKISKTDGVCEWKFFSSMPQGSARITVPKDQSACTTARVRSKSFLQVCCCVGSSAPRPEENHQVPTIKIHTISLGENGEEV

D(2) dopamine receptor = D(2) dopamine receptor (Rattus norvegicus, UniProt P61169); experiment: In vitro binding affinity at Dopamine receptor D2 in rat striatum by [3H]spiroperidol displacement.; assay type: tissue-based; outline: as §1
Cavia porcellus [3] = organism: Cavia porcellus; experiment: Inhibition of electrically stimulated contractions of the isolated guinea pig badder.; assay type: functional
Sigma 2 receptor [4] = experiment: In vitro binding affinity at opioid sigma-2 receptor in rat liver membranes by [3H]-DTG displacement in the presence of 1 uM (+)-pentazocine.; assay type: cell membranes, Membrane
[5] = molecular target: Sigma non-opioid intracellular receptor 1 (Homo sapiens) (UniProt Q99720); experiment: Binding affinity ratio of sigma 2 receptor to that of sigma 1 receptor
Outline: (§2)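 Sigma-1 binding used guinea pig brain membranes without cerebellum with (+)-[3H]pentazocine. […] IC50 came from 6–9 drug concentrations in two or three experiments with duplicate samples, then converted to apparent Ki. Ratios are computed from these Ki values.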

[6] = molecular target: Sigma non-opioid intracellular receptor 1 (Homo sapiens) (UniProt Q99720); experiment: Binding affinity ratio of sigma 1 receptor to that of sigma 2 receptor; outline: as §2
Cavia porcellus [7] = organism: Cavia porcellus; experiment: Inhibition of electrically stimulated contractions of the isolated guinea pig badder at 30 uM.; assay type: functional
Sigma 2 receptor [8] = experiment: In vitro binding affinity at opioid sigma-2 receptor in rat liver membranes by [3H]DTG displacement in the presence of 1 uM (+)-pentazocine.; assay type: cell membranes, Membrane

Sequence of Sigma non-opioid intracellular receptor 1 (Homo sapiens) (Q99720 whole entry): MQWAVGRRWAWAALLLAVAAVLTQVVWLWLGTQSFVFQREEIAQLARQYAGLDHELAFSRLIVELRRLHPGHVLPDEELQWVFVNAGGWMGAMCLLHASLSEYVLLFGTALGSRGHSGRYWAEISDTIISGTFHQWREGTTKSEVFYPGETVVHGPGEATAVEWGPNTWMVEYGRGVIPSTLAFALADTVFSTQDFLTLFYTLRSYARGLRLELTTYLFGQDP
Sequence of D(2) dopamine receptor (P61169 whole entry): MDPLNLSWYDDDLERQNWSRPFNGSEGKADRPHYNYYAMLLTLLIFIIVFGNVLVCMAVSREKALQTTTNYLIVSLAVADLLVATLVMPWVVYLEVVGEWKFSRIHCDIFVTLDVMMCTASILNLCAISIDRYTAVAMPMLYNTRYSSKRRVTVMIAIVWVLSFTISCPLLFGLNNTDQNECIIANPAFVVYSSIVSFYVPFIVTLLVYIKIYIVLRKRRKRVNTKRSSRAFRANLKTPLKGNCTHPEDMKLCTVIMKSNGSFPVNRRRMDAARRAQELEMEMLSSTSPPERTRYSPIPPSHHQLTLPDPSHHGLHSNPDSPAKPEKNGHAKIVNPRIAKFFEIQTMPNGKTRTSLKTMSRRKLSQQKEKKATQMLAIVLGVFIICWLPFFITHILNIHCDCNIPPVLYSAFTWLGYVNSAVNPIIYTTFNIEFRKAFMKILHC

Compound	Ki [1]	Ki [2]	Ki (D(2) dopamine receptor)	EC50 (Cavia porcellus [3])	Ki (Sigma 2 receptor [4])	Ratio [5]	Ratio [6]	inhibition at 30 µM (Cavia porcellus [7])	Ki (Sigma 2 receptor [8])
COc1cccc2c1CCCC2CCCCCCN1CCN(C2CCCCC2)CC1 (stereo unspecified)	> 700 nM	> 7500 nM	3480 nM	25300 nM	103 nM	34			
c1ccc2c(c1)CCCC2CCCCN1CCN(C2CCCCC2)CC1 (stereo unspecified)	> 700 nM	> 7500 nM			14.6 nM				
c1ccc2c(CCCN3CCN(C4CCCCC4)CC3)cccc2c1	> 700 nM	> 7500 nM		1820 nM	0.69 nM		3.1		
c1ccc2c(c1)CCCC2CCCN1CCN(C2CCCCC2)CC1 (stereo unspecified)	> 700 nM	> 7500 nM			0.68 nM	1.1			
COc1cccc2c(CCCN3CCN(C4CCCCC4)CC3)cccc12	> 700 nM	> 7500 nM			9.24 nM				
COc1cccc2c1CCC[C@@H]2CCCN1CCN(C2CCCCC2)CC1	> 700 nM	> 7500 nM		1500 nM	2.09 nM				
c1ccc2c(CCCCCN3CCN(C4CCCCC4)CC3)cccc2c1				2950 nM	0.57 nM		4.2		
c1ccc(CCN2CCCCC2)cc1	> 700 nM	> 7500 nM			194 nM		1.6	41%	
COc1cccc2c1CCCC2N1CCN(C2CCCCC2)CC1 (stereo unspecified)	> 700 nM	> 7500 nM	1160 nM	6970 nM		20			7.9 nM
COc1cccc2c1CCCC2CN1CCN(C2CCCCC2)CC1 (stereo unspecified)	> 700 nM	> 7500 nM	4260 nM	11500 nM	16.4 nM	53			
Cc1ccccc1NC(=N)Nc1ccccc1C [DITOLYLGUANIDINE]				6900 nM					
Oc1cccc2c1CCCC2CCCN1CCN(C2CCCCC2)CC1 (stereo unspecified)	> 700 nM	> 7500 nM			2.66 nM				
COc1ccc2c(c1)C(CCCN1CCN(C3CCCCC3)CC1)CCC2 (stereo unspecified)	> 700 nM	> 7500 nM	479 nM		1.22 nM		7.4		
c1ccc2c(c1)CCCC2CCCCCN1CCN(C2CCCCC2)CC1 (stereo unspecified)	> 700 nM	> 7500 nM			7.85 nM	5.4			
COc1cccc2c1CCCC2CCCCN1CCN(C2CCCCC2)CC1 (stereo unspecified)	> 700 nM	> 7500 nM	3670 nM	9940 nM	3.58 nM				
COc1cccc2c1CCC[C@H]2CCCN1CCN(C2CCCCC2)CC1	> 700 nM	> 7500 nM		1750 nM	8.65 nM				
c1ccc2c(CCCCN3CCN(C4CCCCC4)CC3)cccc2c1	> 700 nM	> 7500 nM			30.5 nM	139			
COc1cccc2c1CCCC2CCCN1CCN(C2CCCCC2)CC1 (stereo unspecified)	> 700 nM	> 7500 nM	604 nM	2620 nM	0.34 nM				
COc1cccc2c1CCCC2CCCCCN1CCN(C2CCCCC2)CC1 (stereo unspecified)	> 700 nM	> 7500 nM	2450 nM	4900 nM	0.35 nM		4.3		
Oc1ccc2c(c1)CCCC2CCCN1CCN(C2CCCCC2)CC1 (stereo unspecified)	> 700 nM	> 7500 nM			1.12 nM	1.6			
COc1ccc2c(c1)CCCC2CCCN1CCN(C2CCCCC2)CC1 (stereo unspecified)	> 700 nM	> 7500 nM			5.42 nM	15			
COc1cccc2c1CCCC2CCN1CCN(C2CCCCC2)CC1 (stereo unspecified)	> 700 nM	> 7500 nM	1620 nM	16100 nM	21.1 nM	13			

— ChEMBL document CHEMBL1148440, “4-(tetralin-1-yl)- and 4-(naphthalen-1-yl)alkyl derivatives of 1-cyclohexylpiperazine as sigma receptor ligands with agonist sigma2 activity” (J Med Chem, 2004)
